Results as given in ChEMBL document CHEMBL5661974, “Pharmacologic characterization of a potent inhibitor of class I phosphatidylinositide 3-kinases” (Cancer Res, 2007).

Key:
[1] = test system: U-87 MG; assay: Antitumor activity against PTEN null human U-87MG cells xenografted female Ncr model assessed as T/C at 40 mg/kg, ip administered once a daily for 14 days relative to control; format: functional, U-87MG ATCC; details: time 14 day
[2] = test system: Detroit 562; assay: Antiproliferative activity against human Detroit 562 cells harboring PI3KCA mutant assessed as cell growth inhibition incubated for 96 hrs by SRB assay; format: functional
[3] = test system: U-87 MG; assay: Antitumor activity against human U-87MG cells xenografted female Ncr model assessed as ratio of p-AKT Ser473/total AKT at 100 mg/kg, ip by 30 to 60 mins after dosing by electrochemiluminescent immunoassay relative to control; format: functional, U-87MG ATCC; details: time 30-60 min
[4] = Inhibition of recombinant PI3K in human U2OS cells expressing GFP-tagged FKHR assessed as redistribution of cytoplasm to the nucleus before IGF-1 stimulation by fluorescence assay; format: cell-based
Summary of the method: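 U2OS cells expressing GFP-FKHR, cultured in 0.7% serum, treated with inhibitor before IGF-1 stimulation. Nuclear redistribution of GFP was monitored by automated fluorescence imaging, and IC50 was taken from concentration-response curves; Z' above 0.5.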

[5] = Inhibition of recombinant human PI3K in cricetulus griseus CHO cells expressing GFP-tagged AKT3 assessed as translocation to the plasma membrane following IGF-1 stimulation by fluorescence assay
Summary of the method: (§1)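 CHO cells expressing GFP-tagged AKT1, AKT2, AKT3 or PDK1, held in 0.05% serum with 0.1% BSA and stimulated with 100 nmol/L IGF-1. Plasma-membrane translocation was read by automated fluorescence imaging, with IC50 from concentration-response curves; Z' above 0.5.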

[6] = test system: MDA-MB-435; assay: Antitumor activity against ERB-B2 overexpressing human MDA-MB-435 cells xenografted female Ncr model assessed as T/C at 30 mg/kg, ip administered twice a daily for 14 days relative to control; format: functional; details: time 14 day
[7] = Inhibition of recombinant human PI3K in cricetulus griseus CHO cells expressing GFP-tagged AKT2 assessed as translocation to the plasma membrane following IGF-1 stimulation by fluorescence assay; summary of the method: as §1

Work on `Oc1cccc(-c2nc(N3CCOCC3)c3oc4ncccc4c3n2)c1` [PI-103] yielded a T/C [1] of 89.1%, a GI50 [2] of 360 nM and an Activity [3] of about 50%. It also gave an IC50 [4] of 30 nM, an IC50 [5] of 11 nM and a T/C [6] of 69.8%. The IC50 [7] was 13 nM.
